This is a sample that favours compounds with a hit; in the whole collection about 1.4% have one here.
HKDC1 inh – blocks human hexokinase HKDC1 activity. inhibition, % at 20 µM. 340,000 compounds, 0.16% hits. Q2TB90. recombinant HKDC1, G6PDH/diaphorase resazurin coupled fluorescence;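 active = inhibition above about 35% when tested at 20 µM, limit read from the data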
Target sequence (Q2TB90 whole entry, looked up): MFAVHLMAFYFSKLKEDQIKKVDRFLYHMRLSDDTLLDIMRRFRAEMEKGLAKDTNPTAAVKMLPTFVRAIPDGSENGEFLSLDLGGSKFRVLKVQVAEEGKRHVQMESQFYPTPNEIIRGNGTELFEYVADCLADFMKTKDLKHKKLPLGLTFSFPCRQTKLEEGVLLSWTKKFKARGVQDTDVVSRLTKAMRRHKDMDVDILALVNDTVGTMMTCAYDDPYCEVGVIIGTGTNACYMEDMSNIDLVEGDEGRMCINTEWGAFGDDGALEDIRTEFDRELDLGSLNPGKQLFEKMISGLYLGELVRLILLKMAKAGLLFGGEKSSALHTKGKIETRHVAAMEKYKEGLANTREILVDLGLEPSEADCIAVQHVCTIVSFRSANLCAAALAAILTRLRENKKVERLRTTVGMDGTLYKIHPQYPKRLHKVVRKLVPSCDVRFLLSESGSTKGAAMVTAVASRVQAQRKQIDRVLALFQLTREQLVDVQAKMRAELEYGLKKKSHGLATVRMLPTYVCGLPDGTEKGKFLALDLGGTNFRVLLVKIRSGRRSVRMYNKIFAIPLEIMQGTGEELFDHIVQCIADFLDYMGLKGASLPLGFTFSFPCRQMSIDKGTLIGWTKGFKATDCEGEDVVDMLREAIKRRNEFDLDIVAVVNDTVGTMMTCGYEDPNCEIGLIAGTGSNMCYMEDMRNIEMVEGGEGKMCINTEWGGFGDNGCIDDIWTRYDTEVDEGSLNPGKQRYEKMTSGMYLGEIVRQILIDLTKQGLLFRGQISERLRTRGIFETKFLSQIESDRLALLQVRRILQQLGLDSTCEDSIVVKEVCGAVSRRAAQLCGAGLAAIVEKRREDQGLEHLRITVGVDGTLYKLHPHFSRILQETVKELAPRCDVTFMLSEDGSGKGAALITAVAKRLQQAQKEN
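Incubation: 90 min at room temperature in dark / Material: recombinant HKDC1 (HK5) hexokinase enzyme, produced in-house / Quantity: enzyme 5 µg/mL final / Compound: one dose of 20 µM, 1% DMSO / Reagent: glucose and ATP substrates / Buffer or medium: Tris pH 8.0 buffer with MgCl2, Tween-20, BSA, BME / Technique: resorufin fluorescence at 613 nm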
hiPSC survival – hiPSC single-cell survival enhancement; ATPlite luminescence; 100% = ROCK inhibitor wells, 0% = DMSO; survival enhancement, % at 20 µM; 360,000 compounds, 0.044% hits; AID 602274; in the data active = survival enhancement above about 18%;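 note: cells exposed to compounds for 16 hours before the ATP read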
PfGluPho inh – PfG6PD (Plasmodium falciparum) enzyme inhibition. AID 504690. PfGluPho enzyme, NADPH resazurin-diaphorase fluorescence. 350,000 compounds, 0.78% hits. inhibition, % at 20 µM;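 active = inhibition reaching at least a set limit at 20 µM in the primary screen, cut at about 59% in these data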
APOBEC3G inh – blocks human APOBEC3G single-stranded DNA deamination; inhibition, % at 20 µM; Q9HC16; recombinant A3G, ssDNA deamination FAM/TAMRA fluorescence; 330,000 compounds, 0.28% hits; AID 493012;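 active = inhibition of at least 40% at 20 µM, with no more than 30% in the related APOBEC3A deaminase screen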
A3A deaminase – inhibitors of human APOBEC3A DNA deaminase; P31941; recombinant A3A, FAM/TAMRA ssDNA deamination fluorescence; inhibition, % at 20 µM; 330,000 compounds, 0.41% hits;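 active = at least 40% inhibition at 20 µM here, with at most 30% in a related deaminase screen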
Numbers stand for hits; ! = not confirmed by another sample.

What do the screens show for `O=S(=O)(c1cccc2cnccc12)N1CCCNCC1`?
HKDC1 inh: inactive; hiPSC survival: 58; PfGluPho inh: inactive; APOBEC3G inh: inactive; A3A deaminase: inactive

How did Cc1cccc(NC2=C/C(=N/S(=O)(=O)c3cccs3)c3ccccc3C2=O)c1 do in these assays?
HKDC1 inh: 53.1; hiPSC survival: inactive; PfGluPho inh: 62.0

How did COc1cccc(CN(C)C(=O)C23CC4CC(CC(C4)C2)C3)c1 do in these assays?
HKDC1 inh: inactive; hiPSC survival: inactive; PfGluPho inh: inactive; APOBEC3G inh: inactive; A3A deaminase: inactive

Results for CC(C)(C)C1=CC(=O)C(=O)C(C(C)(C)C)=C1 ?
HKDC1 inh: inactive; hiPSC survival: inactive; PfGluPho inh: 111.3; APOBEC3G inh: inactive; A3A deaminase: inactive

Results for O=C(CCCNC(=O)c1ccc(Cl)cc1)Nc1nccs1 ?
HKDC1 inh: inactive; hiPSC survival: inactive; PfGluPho inh: inactive; APOBEC3G inh: inactive; A3A deaminase: inactive

How did N#CC1(NC(=O)COC(=O)c2cc(O)c3ccccc3c2O)CCCCC1 do in these assays?
HKDC1 inh: 50; hiPSC survival: inactive; PfGluPho inh: inactive; APOBEC3G inh: inactive; A3A deaminase: inactive

How did O=C1C=CC(=O)C(CNc2ccc(C(=O)OCc3ccccc3)cc2)=C1 do in these assays?
HKDC1 inh: 46.7; hiPSC survival: inactive; PfGluPho inh: 74.6

What do the screens show for `O=C(COc1ccccc1)Nc1nc(-c2cccnc2)cs1`?
HKDC1 inh: inactive; hiPSC survival: inactive; PfGluPho inh: inactive; APOBEC3G inh: inactive; A3A deaminase: inactive

Results for CCN(CC(=O)NC(C)(C)C)C(=O)CN1c2cccc3cccc(c23)S1(=O)=O ?
HKDC1 inh: inactive; hiPSC survival: inactive; PfGluPho inh: inactive; APOBEC3G inh: inactive; A3A deaminase: inactive

How did CCN1C(=O)CS/C1=N\S(=O)(=O)c1ccc(Cl)cc1 do in these assays?
HKDC1 inh: inactive; hiPSC survival: inactive; PfGluPho inh: inactive; APOBEC3G inh: inactive; A3A deaminase: inactive

How did CC(C)C12CN3CC(C(C)C)(CN(C1)C3c1ccccc1O)C2=O (stereo not drawn) do in these assays?
HKDC1 inh: inactive; hiPSC survival: 21; PfGluPho inh: inactive; APOBEC3G inh: inactive; A3A deaminase: inactive

Results for O=C(CN1C(=O)/C(=C2/SC(=S)N(CCS(=O)(=O)O)C2=O)c2ccccc21)Nc1cccc(C(F)(F)F)c1 ?
HKDC1 inh: 36; hiPSC survival: inactive; PfGluPho inh: inactive; APOBEC3G inh: inactive; A3A deaminase: inactive

Results for CC1CNCCN1S(=O)(=O)c1cccc2cnccc12 (stereo not drawn) ?
HKDC1 inh: inactive; hiPSC survival: 20!; PfGluPho inh: inactive; APOBEC3G inh: inactive; A3A deaminase: inactive

Results for CC1(CCc2ccccc2)NC(=S)N(c2ccccc2)N1 (stereo not drawn) ?
HKDC1 inh: inactive; hiPSC survival: inactive; PfGluPho inh: inactive

Results for COc1ccc(NC(=O)CS(=O)(=O)c2cn(CC(=O)N3CCOCC3)c3ccccc23)cc1 ?
HKDC1 inh: inactive; hiPSC survival: inactive; PfGluPho inh: inactive; APOBEC3G inh: inactive; A3A deaminase: inactive

What do the screens show for `Cc1ccsc1C=Nc1ccc(O)cc1`?
HKDC1 inh: inactive; hiPSC survival: inactive; PfGluPho inh: 84; APOBEC3G inh: inactive; A3A deaminase: inactive

What do the screens show for `Cc1cc(C)n(CCc2nc(-c3cc4ccccc4o3)cs2)n1`?
HKDC1 inh: inactive; hiPSC survival: inactive; PfGluPho inh: inactive; APOBEC3G inh: inactive; A3A deaminase: inactive

What do the screens show for `COc1ccc(NC(=O)/C=C/c2cccc(C(F)(F)F)c2)cn1`?
HKDC1 inh: inactive; hiPSC survival: inactive; PfGluPho inh: inactive; APOBEC3G inh: inactive; A3A deaminase: inactive

Results for CCOc1ncccc1C(=O)OCc1c(F)cccc1Cl ?
HKDC1 inh: inactive; hiPSC survival: inactive; PfGluPho inh: inactive; APOBEC3G inh: inactive; A3A deaminase: inactive

How did CCC(C)N(C(=O)COc1ccccc1C#N)C1CCS(=O)(=O)C1 (stereo not drawn) do in these assays?
HKDC1 inh: inactive; hiPSC survival: inactive; PfGluPho inh: inactive; APOBEC3G inh: inactive; A3A deaminase: inactive

Results for CN1C[C@@H]2[C@@H]3C(=O)N(Cc4ccccc4)C(=O)[C@@H]3[C@](C)(C1=O)N2C(=O)c1ccc(Br)cc1 ?
HKDC1 inh: inactive; hiPSC survival: inactive; PfGluPho inh: inactive

How did O=C(Nc1cccnc1Cl)c1cccnc1Cl do in these assays?
HKDC1 inh: inactive; hiPSC survival: 23; PfGluPho inh: inactive; APOBEC3G inh: inactive; A3A deaminase: inactive
